The source of these data is ChEMBL document CHEMBL1129516, “Design, synthesis, and biological activities of cyclic lactam peptide analogues of dynorphine A(1-11)-NH2” (J Med Chem, 1996).

One assay is filed under the species Cavia porcellus. The assay is described as follows: Ability to inhibit the electrically evoked contraction of the guinea pig ileum. The assay is classed as functional, organism-based. In a few lines:
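Longitudinal muscle-myenteric plexus strips from male Hartley guinea pigs (250-500 g) in 37 °C oxygenated Krebs, 1 g tension, transmural stimulation 0.1 Hz, 0.4-ms supramaximal pulses. At least four tissues; IC50 by Hill equation fit.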

Another assay concerns the target Mu-type opioid receptor (Cavia porcellus, UniProt P97266). Nature of the assay: Inhibition of [3H]DAMGO binding to Opioid receptor mu 1 of guinea pig brain membrane homogenates.
The target in assay [1] is Kappa-type opioid receptor (Cavia porcellus, UniProt P41144). Nature of the assay: Inhibition of [3H]U-69593 binding to Opioid receptor kappa 1 of plasma membrane homogenates of guinea pig brain. The assay is classed as cell-free.
Kappa-type opioid receptor, sequence (P41144 whole entry): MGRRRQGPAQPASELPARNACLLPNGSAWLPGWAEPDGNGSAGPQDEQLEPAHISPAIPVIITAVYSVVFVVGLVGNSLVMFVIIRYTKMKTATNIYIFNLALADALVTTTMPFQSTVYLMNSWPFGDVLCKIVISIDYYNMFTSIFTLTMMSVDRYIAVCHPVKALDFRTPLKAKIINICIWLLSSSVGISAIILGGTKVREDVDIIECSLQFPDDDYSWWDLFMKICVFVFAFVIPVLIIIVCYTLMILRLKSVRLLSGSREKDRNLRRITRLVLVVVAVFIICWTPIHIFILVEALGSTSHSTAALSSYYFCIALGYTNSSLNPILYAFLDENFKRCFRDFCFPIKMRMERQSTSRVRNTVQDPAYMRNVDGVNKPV
For assay [2], the system named is Kappa opioid receptor (Cavia porcellus). Nature of the assay: Central (GPB) and Peripheral (GPI) Nervous Systems Selectivity at kappa Opioid Receptor.
A short description of assay [3]: Relative binding to delta and kappa opioid receptors (ratio of IC50).
A short description of assay [4]: Relative binding to mu and kappa opioid receptors (ratio of IC50).

Mu-type opioid receptor, sequence (P97266 whole entry): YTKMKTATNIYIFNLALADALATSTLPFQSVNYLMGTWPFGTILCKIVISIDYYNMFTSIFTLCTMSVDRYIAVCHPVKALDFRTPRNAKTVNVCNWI

As for `CC[C@@H](C)[C@H]1NC(=O)[C@H](CCCNC(=N)N)NC(=O)[C@@H](CCCNC(=N)N)NC(=O)[C@H](NC(=O)[C@@H](Cc2ccccc2)NC(=O)CNC(=O)CNC(=O)[C@H](N)Cc2ccc(O)cc2)CCCCNC(=O)C[C@@H](C(=O)N2CCC[C@H]2C(=O)N[C@H](CCCCN)C(N)=O)NC1=O`, the 50% inhibitory concentration (IC50) came out at 2500 nM in the assay filed under Cavia porcellus, 12 nM at Mu-type opioid receptor and 6.6 nM in assay [1].

In turn, `CC[C@H](C)[C@H](NC(=O)[C@H](CCCCN)NC(=O)[C@H](CCCN=C(N)N)NC(=O)[C@H](CC(C)C)NC(=O)[C@H](Cc1ccccc1)NC(=O)[C@@H](CC(=O)O)NC(=O)CNC(=O)[C@@H](N)Cc1ccc(O)cc1)C(=O)N[C@@H](CCCN=C(N)N)C(=O)N1CCC[C@H]1C(=O)N[C@@H](CCCCN)C(N)=O` showed an IC50 in the assay listed under Cavia porcellus of 4900 nM.

Regarding `CC[C@H](C)[C@H](NC(=O)[C@H](CCCCN)NC(=O)[C@H](CCCN=C(N)N)NC(=O)[C@H](CC(C)C)NC(=O)[C@H](Cc1ccccc1)NC(=O)[C@H](CC(=O)O)NC(=O)CNC(=O)[C@@H](N)Cc1ccc(O)cc1)C(=O)N[C@@H](CCCN=C(N)N)C(=O)N1CCC[C@@H]1C(=O)N[C@H](CCCCN)C(N)=O`, the Ratio in assay [2] was 72 Ratio. The Selectivity turned out to be 9.5 Ratio in assay [3] and 7 Ratio in assay [4].

Turning to `CC[C@H](C)[C@H](NC(=O)[C@H](CCCCN)NC(=O)[C@H](CCCNC(=N)N)NC(=O)[C@H](CC(C)C)NC(=O)[C@H](Cc1ccccc1)NC(=O)[C@@H](CC(=O)O)NC(=O)CNC(=O)[C@@H](N)Cc1ccc(O)cc1)C(=O)N[C@@H](CCCNC(=N)N)C(=O)N1CCC[C@H]1C(=O)N[C@@H](CCCCN)C(N)=O`, the concentration for half-maximal inhibition (IC50) on Mu-type opioid receptor was determined as 660 nM; in assay [1], 47 nM.

On to `CC[C@H](C)[C@H](NC(=O)[C@H]1CCCCNC(=O)C[C@@H](NC(=O)CNC(=O)[C@@H](N)Cc2ccc(O)cc2)C(=O)N[C@H](Cc2ccccc2)C(=O)N[C@@H](CC(C)C)C(=O)N[C@H](CCCN=C(N)N)C(=O)N1)C(=O)N[C@@H](CCCN=C(N)N)C(=O)N1CCC[C@@H]1C(=O)N[C@H](CCCCN)C(N)=O`, for which the IC50 was 1500 nM in the assay filed under Cavia porcellus, 740 nM on Mu-type opioid receptor and 25 nM in assay [1].

`CC[C@H](C)[C@H](NC(=O)[C@H](CCCCN)NC(=O)[C@H](CCCN=C(N)N)NC(=O)[C@H](CC(C)C)NC(=O)[C@H](Cc1ccccc1)NC(=O)[C@H](CC(=O)O)NC(=O)CNC(=O)[C@@H](N)Cc1ccc(O)cc1)C(=O)N[C@@H](CCCN=C(N)N)C(=O)N1CCC[C@H]1C(=O)N[C@@H](CCCCN)C(N)=O`: the IC50 in the assay listed under Cavia porcellus was found to be 13300 nM.

In the case of `CC[C@H](C)[C@H](NC(=O)[C@H](CCCNC(=N)N)NC(=O)[C@H](CCCNC(=N)N)NC(=O)[C@H](CCCCN)NC(=O)[C@H](Cc1ccccc1)NC(=O)CNC(=O)CNC(=O)[C@@H](N)Cc1ccc(O)cc1)C(=O)N[C@H](CC(=O)O)C(=O)N1CCC[C@H]1C(=O)N[C@@H](CCCCN)C(N)=O`, the 50% inhibitory concentration (IC50) at Mu-type opioid receptor was 555 nM; in assay [1] it was 17.5 nM.

`CC[C@H](C)[C@H](NC(=O)[C@H](CCCNC(=N)N)NC(=O)[C@H](CCCCN)NC(=O)[C@H](CC(C)C)NC(=O)[C@H](Cc1ccccc1)NC(=O)CNC(=O)[C@H](CC(=O)O)NC(=O)[C@@H](N)Cc1ccc(O)cc1)C(=O)N[C@@H](CCCNC(=N)N)C(=O)N1CCC[C@H]1C(=O)N[C@@H](CCCCN)C(N)=O`: the IC50 at Mu-type opioid receptor was 0.08 nM; in assay [1], 1.5 nM.

In the assay listed under Cavia porcellus, `CC[C@H](C)[C@H](NC(=O)[C@H](CCCN=C(N)N)NC(=O)[C@@H]1CCCCNC(=O)C[C@H](NC(=O)[C@@H](N)Cc2ccc(O)cc2)C(=O)NCC(=O)N[C@@H](Cc2ccccc2)C(=O)N[C@@H](CC(C)C)C(=O)N1)C(=O)N[C@@H](CCCN=C(N)N)C(=O)N1CCC[C@H]1C(=O)N[C@@H](CCCCN)C(N)=O` gave an IC50 of 610 nM.

Consider `CC[C@H](C)[C@H](NC(=O)[C@H](CCCNC(=N)N)NC(=O)[C@@H]1CCCCNC(=O)C[C@@H](NC(=O)[C@@H](N)Cc2ccc(O)cc2)C(=O)NCC(=O)N[C@@H](Cc2ccccc2)C(=O)N[C@@H](CC(C)C)C(=O)N1)C(=O)N[C@@H](CCCNC(=N)N)C(=O)N1CCC[C@H]1C(=O)N[C@@H](CCCCN)C(N)=O`, for which the half-maximal inhibitory concentration (IC50) at Mu-type opioid receptor worked out at 2980 nM; in assay [1], 100 nM.

`CC[C@H](C)[C@H](NC(=O)[C@H](CCCN=C(N)N)NC(=O)[C@H](CCCN=C(N)N)NC(=O)[C@H](CCCCN)NC(=O)[C@H](Cc1ccccc1)NC(=O)CNC(=O)CNC(=O)[C@@H](N)Cc1ccc(O)cc1)C(=O)N[C@H](CC(=O)O)C(=O)N1CCC[C@H]1C(=O)N[C@@H](CCCCN)C(N)=O` displayed an IC50 in the assay listed under Cavia porcellus of 4160 nM.

On to `CC[C@H](C)[C@H](NC(=O)[C@H](CCCCN)NC(=O)[C@H](CCCNC(=N)N)NC(=O)[C@H](CC(C)C)NC(=O)[C@H](Cc1ccccc1)NC(=O)[C@H](CC(=O)O)NC(=O)CNC(=O)[C@@H](N)Cc1ccc(O)cc1)C(=O)N[C@@H](CCCNC(=N)N)C(=O)N1CCC[C@H]1C(=O)N[C@@H](CCCCN)C(N)=O`, for which the results for the 50% inhibitory concentration (IC50) (on Mu-type opioid receptor; in assay [1]) were 1320 nM and 190 nM, respectively.

The compound `CC[C@H](C)[C@H](NC(=O)[C@H](CCCN=C(N)N)NC(=O)[C@@H]1CCCCNC(=O)C[C@@H](NC(=O)[C@@H](N)Cc2ccc(O)cc2)C(=O)NCC(=O)N[C@@H](Cc2ccccc2)C(=O)N[C@@H](CC(C)C)C(=O)N1)C(=O)N[C@@H](CCCN=C(N)N)C(=O)N1CCC[C@H]1C(=O)N[C@@H](CCCCN)C(N)=O` had an IC50 in the assay listed under Cavia porcellus of 16000 nM. This counts as double-digit micromolar.

In the case of `CC[C@H](C)[C@H](NC(=O)[C@H](CCCN=C(N)N)NC(=O)[C@@H]1CCCCNC(=O)C[C@H](NC(=O)[C@@H](N)Cc2ccc(O)cc2)C(=O)NCC(=O)N[C@H](Cc2ccccc2)C(=O)N[C@@H](CC(C)C)C(=O)N1)C(=O)N[C@@H](CCCN=C(N)N)C(=O)N1CCC[C@@H]1C(=O)N[C@H](CCCCN)C(N)=O`, the Ratio in assay [2] worked out at 5.6 Ratio. The results for the Selectivity in assay [3] and in assay [4] were 0.11 Ratio and 0.03 Ratio, respectively.

For `CC[C@H](C)[C@H](NC(=O)[C@H](CCCCN)NC(=O)[C@H](CCCN=C(N)N)NC(=O)[C@H](CC(C)C)NC(=O)[C@H](Cc1ccccc1)NC(=O)[C@@H](CC(=O)O)NC(=O)CNC(=O)[C@@H](N)Cc1ccc(O)cc1)C(=O)N[C@@H](CCCN=C(N)N)C(=O)N1CCC[C@@H]1C(=O)N[C@H](CCCCN)C(N)=O`, in assay [2], the Ratio was 110 Ratio. The Selectivity in assay [3] turned out to be 19 Ratio; in assay [4], 14 Ratio.

Consider `CC[C@H](C)[C@H](NC(=O)[C@H](CCCN=C(N)N)NC(=O)[C@H](CCCCN)NC(=O)[C@H](CC(C)C)NC(=O)[C@H](Cc1ccccc1)NC(=O)CNC(=O)[C@H](CC(=O)O)NC(=O)[C@@H](N)Cc1ccc(O)cc1)C(=O)N[C@@H](CCCN=C(N)N)C(=O)N1CCC[C@H]1C(=O)N[C@@H](CCCCN)C(N)=O`, for which the IC50 in the assay filed under Cavia porcellus stood at 14.2 nM.

For `CC[C@H](C)[C@H](NC(=O)[C@H](CCCN=C(N)N)NC(=O)[C@H](CCCN=C(N)N)NC(=O)[C@H](CCCCN)NC(=O)[C@H](Cc1ccccc1)NC(=O)CNC(=O)CNC(=O)[C@@H](N)Cc1ccc(O)cc1)C(=O)N[C@@H](CC(=O)O)C(=O)N1CCC[C@H]1C(=O)N[C@@H](CCCCN)C(N)=O`, the IC50 is 400 nM on Mu-type opioid receptor and 35 nM in assay [1].

As to `CC[C@H](C)[C@H](NC(=O)[C@H]1CCCCNC(=O)C[C@H](NC(=O)CNC(=O)[C@@H](N)Cc2ccc(O)cc2)C(=O)N[C@H](Cc2ccccc2)C(=O)N[C@@H](CC(C)C)C(=O)N[C@H](CCCN=C(N)N)C(=O)N1)C(=O)N[C@@H](CCCN=C(N)N)C(=O)N1CCC[C@@H]1C(=O)N[C@H](CCCCN)C(N)=O`, the IC50 in the assay listed under Cavia porcellus was found to be 600 nM; on Mu-type opioid receptor, 310 nM; in assay [1] it was 4.9 nM.

Turning to `CC[C@@H](C)[C@H]1NC(=O)[C@H](CCCN=C(N)N)NC(=O)[C@@H](CCCN=C(N)N)NC(=O)[C@H](NC(=O)[C@@H](Cc2ccccc2)NC(=O)CNC(=O)CNC(=O)[C@H](N)Cc2ccc(O)cc2)CCCCNC(=O)C[C@H](C(=O)N2CCC[C@H]2C(=O)N[C@H](CCCCN)C(N)=O)NC1=O`, the IC50 is 9300 nM in the assay listed under Cavia porcellus, 120 nM at Mu-type opioid receptor and 100 nM in assay [1].

On to `CC[C@H](C)[C@H](NC(=O)[C@H](CCCNC(=N)N)NC(=O)[C@@H]1CCCCNC(=O)C[C@H](NC(=O)[C@@H](N)Cc2ccc(O)cc2)C(=O)NCC(=O)N[C@@H](Cc2ccccc2)C(=O)N[C@@H](CC(C)C)C(=O)N1)C(=O)N[C@@H](CCCNC(=N)N)C(=O)N1CCC[C@H]1C(=O)N[C@@H](CCCCN)C(N)=O`, for which the IC50 on Mu-type opioid receptor was found to be 3.4 nM; in assay [1], 110 nM.

Regarding `CC[C@H](C)[C@H](NC(=O)[C@H](CCCN=C(N)N)NC(=O)[C@@H]1CCCCNC(=O)C[C@@H](NC(=O)[C@@H](N)Cc2ccc(O)cc2)C(=O)NCC(=O)N[C@H](Cc2ccccc2)C(=O)N[C@@H](CC(C)C)C(=O)N1)C(=O)N[C@@H](CCCN=C(N)N)C(=O)N1CCC[C@@H]1C(=O)N[C@H](CCCCN)C(N)=O`, in assay [2], the Ratio came out at 160 Ratio. Also, the Selectivity in assay [3] is 9.1 Ratio; in assay [4] it was 29.8 Ratio.
